Converted amounts (≈) assume the structure as drawn.
Experiments:
Escherichia coli [1] = test: Antibacterial activity against Escherichia coli DH5alpha expressing Klebsiella pneumoniae beta-lactamase SHV-72 by agar dilution method; assay type: functional
Klebsiella pneumoniae [2] = test: Antibacterial activity against Klebsiella pneumoniae INSRA1229 harboring SHV-72 Ile8Phe, Ala146Val, and Lys234Arg mutations by agar dilution method
Escherichia coli [3] = test: Antibacterial activity against Escherichia coli DH5alpha expressing Klebsiella pneumoniae beta-lactamase SHV-1 by agar dilution method; assay type: functional
Escherichia coli [4] = test: Antibacterial activity against Escherichia coli DH5alpha with deltaampC by agar dilution method; assay type: functional
Escherichia coli [5] = test: Antibacterial activity against Escherichia coli DH5alpha expressing Klebsiella pneumoniae beta-lactamase SHV-72 by agar dilution method in presence of 2 ug/ml clavulanic acid; assay type: functional
Escherichia coli [6] = test: Antibacterial activity against Escherichia coli DH5alpha with deltaampC by agar dilution method in presence of 2 ug/ml clavulanic acid; assay type: functional
Klebsiella pneumoniae [7] = test: Antibacterial activity against Klebsiella pneumoniae INSRA1229 harboring SHV-72 Ile8Phe, Ala146Val, and Lys234Arg mutations by agar dilution method in presence of 2 ug/ml clavulanic acid; assay type: functional
Escherichia coli [8] = test: Antibacterial activity against Escherichia coli DH5alpha expressing Klebsiella pneumoniae beta-lactamase SHV-1 by agar dilution method in presence of 2 ug/ml clavulanic acid; assay type: functional
Escherichia coli [9] = test: Antibacterial activity against Escherichia coli DH5alpha with deltaampC by agar dilution method in presence of 4 ug/ml Tazobactam; assay type: functional
Escherichia coli [10] = test: Antibacterial activity against Escherichia coli DH5alpha expressing Klebsiella pneumoniae beta-lactamase SHV-1 by agar dilution method in presence of 4 ug/ml Tazobactam; assay type: functional
Klebsiella pneumoniae [11] = test: Antibacterial activity against Klebsiella pneumoniae INSRA1229 harboring SHV-72 Ile8Phe, Ala146Val, and Lys234Arg mutations in presence of 4 ug/ml Tazobactam; assay type: functional
Escherichia coli [12] = test: Antibacterial activity against Escherichia coli DH5alpha expressing Klebsiella pneumoniae beta-lactamase SHV-72 by agar dilution method in presence of 4 ug/ml Tazobactam; assay type: functional
[13] = substrate: CCN1CCN(C(=O)N[C@@H](C(=O)N[C@@H]2C(=O)N3[C@@H]2SC(C)(C)[C@@H]3C(=O)O)c2ccccc2)C(=O)C1=O; test: (§1) Ratio of Kcat to Km for Klebsiella pneumoniae Beta-Lactamase SHV-1
Summary of the method: (§2)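 kcat/Km came from Km and kcat of purified enzyme, which was expressed in E. coli DH5α ΔampC and purified by ion exchange then gel filtration. Both constants were measured by computerized pH-stat microacidimetry, with complete hydrolysis progress curves fitted by nonlinear least-squares regression. Each substrate was run three times.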

[14] = substrate: CC1(C)S[C@@H]2[C@H](NC(=O)[C@H](C(=O)O)c3ccsc3)C(=O)N2[C@H]1C(=O)O; test: as §1; summary of the method: as §2
[15] = substrate: CC1(C)S[C@@H]2[C@H](NC(=O)Cc3ccccc3)C(=O)N2[C@H]1C(=O)O; test: as §1; summary of the method: as §2
[16] = substrate: CC1(C)S[C@@H]2[C@H](NC(=O)[C@H](C(=O)O)c3ccsc3)C(=O)N2[C@H]1C(=O)O; test: (§3) Activity of Klebsiella pneumoniae Beta-Lactamase SHV-1
Summary of the method: (§4)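 SHV-1 or SHV-72 came from E. coli DH5α ΔampC clones grown 18 h at 37°C. Enzymes were purified by ion exchange then gel filtration, with protein measured by BCA. Km and kcat were measured by pH-stat microacidimetry, fitting complete hydrolysis time courses by nonlinear least squares, three determinations per substrate.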

[17] = substrate: CC1(C)S[C@@H]2[C@H](NC(=O)Cc3ccccc3)C(=O)N2[C@H]1C(=O)O; test: as §3; summary of the method: as §4
[18] = substrate: CC(=O)OCC1=C(C(=O)O)N2C(=O)[C@@H](NC(=O)Cc3cccs3)[C@H]2SC1; test: (§5) Activity of Klebsiella pneumoniae Beta-Lactamase SHV-72; summary of the method: as §4
[19] = substrate: CC1(C)S[C@@H]2[C@H](NC(=O)[C@H](N)c3ccc(O)cc3)C(=O)N2[C@H]1C(=O)O; test: as §5; summary of the method: as §4
[20] = substrate: CC(C)(O/N=C(\C(=O)N[C@@H]1C(=O)N2C(C(=O)[O-])=C(C[n+]3ccccc3)CS[C@H]12)c1csc(N)n1)C(=O)O; test: as §5; summary of the method: as §4
[21] = substrate: CO/N=C(\C(=O)N[C@@H]1C(=O)N2C(C(=O)O)=C(COC(C)=O)CS[C@H]12)c1csc(N)n1; test: as §5; summary of the method: as §4
[22] = substrate: CCN1CCN(C(=O)N[C@@H](C(=O)N[C@@H]2C(=O)N3[C@@H]2SC(C)(C)[C@@H]3C(=O)O)c2ccccc2)C(=O)C1=O; test: as §5; summary of the method: as §4
[23] = substrate: CC1(C)S[C@@H]2[C@H](NC(=O)[C@H](C(=O)O)c3ccsc3)C(=O)N2[C@H]1C(=O)O; test: as §5; summary of the method: as §4
[24] = substrate: CC1(C)S[C@@H]2[C@H](NC(=O)Cc3ccccc3)C(=O)N2[C@H]1C(=O)O; test: as §5; summary of the method: as §4
[25] = substrate: CC(=O)OCC1=C(C(=O)O)N2C(=O)[C@@H](NC(=O)Cc3cccs3)[C@H]2SC1; test: (§6) Ratio of Kcat to Km for Klebsiella pneumoniae Beta-Lactamase SHV-72; summary of the method: as §2
[26] = substrate: CC1(C)S[C@@H]2[C@H](NC(=O)[C@H](N)c3ccc(O)cc3)C(=O)N2[C@H]1C(=O)O; test: as §6; summary of the method: as §2
[27] = substrate: CCN1CCN(C(=O)N[C@@H](C(=O)N[C@@H]2C(=O)N3[C@@H]2SC(C)(C)[C@@H]3C(=O)O)c2ccccc2)C(=O)C1=O; test: as §6; summary of the method: as §2
[28] = substrate: CC1(C)S[C@@H]2[C@H](NC(=O)[C@H](C(=O)O)c3ccsc3)C(=O)N2[C@H]1C(=O)O; test: as §6; summary of the method: as §2
[29] = substrate: CC1(C)S[C@@H]2[C@H](NC(=O)Cc3ccccc3)C(=O)N2[C@H]1C(=O)O; test: as §6; summary of the method: as §2
[30] = Escherichia coli, DH5alpha, read-out: MIC

Molecule | MIC (Escherichia coli [1]; [30]) [µg/mL] | MIC (Klebsiella pneumoniae [2]) [µg/mL] | MIC (Escherichia coli [3]) [µg/mL] | MIC (Escherichia coli [4]) [µg/mL] | also measured
CC1(C)S[C@@H]2[C@H](/N=C/N3CCCCCC3)C(=O)N2[C@H]1C(=O)O [AMDINOCILLIN] | 0.25 (≈ 0.768 µM) | 0.25 (≈ 0.768 µM) | 0.5 (≈ 1.54 µM) | 0.125 (≈ 0.384 µM) | –
CO/N=C(\C(=O)N[C@@H]1C(=O)N2C(C(=O)[O-])=C(C[N+]3(C)CCCC3)CS[C@H]12)c1csc(N)n1 | 0.03 (≈ 0.0624 µM) | 0.03 (≈ 0.0624 µM) | 0.03 (≈ 0.0624 µM) | 0.03 (≈ 0.0624 µM) | –
GENTAMICIN | – | – | 0.25 | < 0.125 | MIC (Escherichia coli [1]): 0.25 µg/mL
CC1(C)S[C@@H]2[C@H](NC(=O)[C@H](N)c3ccc(O)cc3)C(=O)N2[C@H]1C(=O)O [AMOXICILLIN] | 512 (≈ 1400 µM) | 2050 (≈ 5600 µM) | 2050 (≈ 5600 µM) | 8 (≈ 21.9 µM) | MIC (Escherichia coli [5]): 64 µM; MIC (Escherichia coli [6]): 8 µM; MIC (Klebsiella pneumoniae [7]): 64 µM; MIC (Escherichia coli [8]): 8 µM
CO/N=C(\C(=O)N[C@@H]1C(=O)N2C(C(=O)O)=C(COC(C)=O)CS[C@H]12)c1csc(N)n1 [CEFOTAXIME] | 0.06 (≈ 0.132 µM) | 0.125 (≈ 0.274 µM) | 0.06 (≈ 0.132 µM) | 0.06 (≈ 0.132 µM) | MIC (Escherichia coli [5]): 0.06 µg/mL; MIC (Escherichia coli [6]): 0.06 µg/mL; MIC (Klebsiella pneumoniae [7]): 0.06 µg/mL; MIC (Escherichia coli [8]): 0.06 µg/mL
CO/N=C(\C(=O)N[C@@H]1C(=O)N2C(C(=O)O)=C(CSc3nc(=O)c(O)nn3C)CS[C@H]12)c1csc(N)n1 [CEFTRIAXONE] | 0.03 (≈ 0.0541 µM) | 0.03 (≈ 0.0541 µM) | 0.03 (≈ 0.0541 µM) | 0.03 (≈ 0.0541 µM) | MIC (Escherichia coli [1]): 0.03 µg/mL (≈ 0.0541 µM); MIC (Escherichia coli [6]): 0.06 µg/mL; MIC (Klebsiella pneumoniae [7]): ≤ 0.015 µg/mL; MIC (Escherichia coli [8]): 0.03 µg/mL
C[C@@H](O)[C@H]1C(=O)N2C(C(=O)O)=C(SCCNC=N)C[C@H]12 [IMIPENEM ANHYDROUS] | – | 0.125 (≈ 0.418 µM) | – | – | –
CO[C@@]1(NC(=O)Cc2cccs2)C(=O)N2C(C(=O)O)=C(COC(N)=O)CS[C@@H]21 [CEFOXITIN] | 8 (≈ 18.7 µM) | 4 (≈ 9.36 µM) | 8 (≈ 18.7 µM) | 4 (≈ 9.36 µM) | –
CC(=O)OCC1=C(C(=O)O)N2C(=O)[C@@H](NC(=O)Cc3cccs3)[C@H]2SC1 [CEPHALOTHIN] | 4 (≈ 10.1 µM) | 8 (≈ 20.2 µM) | 16 (≈ 40.4 µM) | 8 (≈ 20.2 µM) | –
CO/N=C(\C(=O)N[C@@H]1C(=O)N2C(C(=O)O)=C(COC(N)=O)CS[C@H]12)c1ccco1 [CEFUROXIME] | 8 (≈ 18.9 µM) | 2 (≈ 4.71 µM) | 4 (≈ 9.43 µM) | 4 (≈ 9.43 µM) | –
CCN1CCN(C(=O)N[C@@H](C(=O)N[C@@H]2C(=O)N3C(C(=O)O)=C(CSc4nnnn4C)CS[C@H]23)c2ccc(O)cc2)C(=O)C1=O [CEFOPERAZONE] | ≤ 0.25 | 2 (≈ 3.1 µM) | 4 (≈ 6.2 µM) | ≤ 0.25 | –
CC(C)(O/N=C(\C(=O)N[C@@H]1C(=O)N2C(C(=O)[O-])=C(C[n+]3ccccc3)CS[C@H]12)c1csc(N)n1)C(=O)O [CEFTAZIDIME] | 0.25 (≈ 0.457 µM) | – | 0.5 (≈ 0.915 µM) | 0.25 (≈ 0.457 µM) | MIC (Escherichia coli [5]): 0.25 µg/mL; MIC (Escherichia coli [6]): 0.125 µg/mL; MIC (Escherichia coli [8]): 0.25 µg/mL
CC1(C)S[C@@H]2[C@H](NC(=O)[C@H](C(=O)O)c3ccsc3)C(=O)N2[C@H]1C(=O)O [TICARCILLIN] | 8 (≈ 20.8 µM) | 512 (≈ 1330 µM) | 1020 (≈ 2660 µM) | 4 (≈ 10.4 µM) | –
O=C(O)c1cn(C2CC2)c2cc(N3CCNCC3)c(F)cc2c1=O [CIPROFLOXACIN] | ≤ 0.125 | ≤ 0.125 | ≤ 0.125 | ≤ 0.125 | –
CCN1CCN(C(=O)N[C@@H](C(=O)N[C@@H]2C(=O)N3[C@@H]2SC(C)(C)[C@@H]3C(=O)O)c2ccccc2)C(=O)C1=O [PIPERACILLIN] | 4 (≈ 7.73 µM) | 32 (≈ 61.8 µM) | 64 (≈ 124 µM) | 2 (≈ 3.86 µM) | MIC (Escherichia coli [9]): 2 µM; MIC (Escherichia coli [10]): 2 µM; MIC (Klebsiella pneumoniae [11]): 2 µM; MIC (Escherichia coli [12]): 2 µM
COc1cc(Cc2cnc(N)nc2N)cc(OC)c1OC [TRIMETHOPRIM] | ≤ 0.125 | 0.5 (≈ 1.72 µM) | ≤ 0.125 | ≤ 0.125 | –
Beta-lactamase SHV-1 (Klebsiella pneumoniae), P0AD64 (protein) MRYIRLCIISLLATLPLAVHASPQPLEQIKLSESQLSGRVGMIEMDLASGRTLTAWRADERFPMMSTFKVVLCGAVLARVDAGDEQLERKIHYRQQDLVDYSPVSEKHLADGMTVGELCAAAITMSDNSAANLLLATVGGPAGLTAFLRQIGDNVTRLDRWETELNEALPGDARDTTTPASMAATLRKLLTSQRLSARSQRQLLQWMVDDRVAGPLIRSVLPAGWFIADKTGAGERGARGIVALLGPNNKAERIVVIYLRDTPASMAERNQQIAGIGAALIEHWQR | – | – | – | – | kcat/Km [13]: 6.21e+07 M⁻¹ s⁻¹; kcat/Km [14]: 2e+07 M⁻¹ s⁻¹; kcat/Km [15]: 8.42e+07 M⁻¹ s⁻¹; Km [16]: 11 µM; kcat [17]: 1940 s⁻¹
Beta-lactamase SHV-72 (Klebsiella pneumoniae), A0ZX81 (protein) MRYFRLCIISLLATLPLAVHASPQPLEQIKLSESQLSGRVGMIEMDLASGRTLTAWRADERFPMMSTFKVVLCGAVLARVDAGDEQLERKIHYRQQDLVDYSPVSEKHLADGMTVGELCAAAITMSDNSAANLLLATVGGPVGLTAFLRQIGDNVTRLDRWETELNEALPGDARDTTTPASMAATLRKLLTSQRLSARSQRQLLQWMVDDRVAGPLIRSVLPAGWFIADRTGAGERGARGIVALLGPNNKAERIVVIYLRDTPASMAERNQQIAGIGAALIEHWQR | – | – | – | – | Km [18]: 141 µM; kcat [18]: 38 s⁻¹; Km [19]: 26 µM; kcat [19]: 5880 s⁻¹; kcat [20]: < 0.1 s⁻¹; kcat [21]: < 0.1 s⁻¹; Km [22]: 43 µM; kcat [22]: 1920 s⁻¹; Km [23]: 36 µM; kcat [23]: 1280 s⁻¹; Km [24]: 19 µM; kcat [24]: 5440 s⁻¹; kcat/Km [25]: 300000 M⁻¹ s⁻¹; kcat/Km [26]: 2.26e+08 M⁻¹ s⁻¹; kcat/Km [27]: 4.46e+07 M⁻¹ s⁻¹; kcat/Km [28]: 3.55e+07 M⁻¹ s⁻¹; kcat/Km [29]: 2.86e+08 M⁻¹ s⁻¹

— ChEMBL document CHEMBL1255335 (Antimicrob Agents Chemother, 2008)
